Source: paper PMC3518307 (Bioorganic & medicinal chemistry letters, 2012)
pIC50: −log10 of the molar value.

Legend:
[1] = target: reverse transcriptase from HIV-1 (Human immunodeficiency virus type 1 group M subtype B, UniProt P04585); test: Single point assay of HIV-RT activity; format: biochemical; conditions: mono-intercalators
telomerase = telomerase (Homo sapiens, UniProt O14746); test: Telomerase inhibition assay using partially purified telomerase; format: biochemical
Procedure, shortened: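 Partially purified telomerase, prepared by an adapted published procedure, used instead of the crude HeLa cell homogenate of the standard assay to limit extra nucleic acids that could bind bis-intercalators in the mix; IC50 from inhibition curves, with error values reported.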

Chain of telomerase (O14746 whole entry): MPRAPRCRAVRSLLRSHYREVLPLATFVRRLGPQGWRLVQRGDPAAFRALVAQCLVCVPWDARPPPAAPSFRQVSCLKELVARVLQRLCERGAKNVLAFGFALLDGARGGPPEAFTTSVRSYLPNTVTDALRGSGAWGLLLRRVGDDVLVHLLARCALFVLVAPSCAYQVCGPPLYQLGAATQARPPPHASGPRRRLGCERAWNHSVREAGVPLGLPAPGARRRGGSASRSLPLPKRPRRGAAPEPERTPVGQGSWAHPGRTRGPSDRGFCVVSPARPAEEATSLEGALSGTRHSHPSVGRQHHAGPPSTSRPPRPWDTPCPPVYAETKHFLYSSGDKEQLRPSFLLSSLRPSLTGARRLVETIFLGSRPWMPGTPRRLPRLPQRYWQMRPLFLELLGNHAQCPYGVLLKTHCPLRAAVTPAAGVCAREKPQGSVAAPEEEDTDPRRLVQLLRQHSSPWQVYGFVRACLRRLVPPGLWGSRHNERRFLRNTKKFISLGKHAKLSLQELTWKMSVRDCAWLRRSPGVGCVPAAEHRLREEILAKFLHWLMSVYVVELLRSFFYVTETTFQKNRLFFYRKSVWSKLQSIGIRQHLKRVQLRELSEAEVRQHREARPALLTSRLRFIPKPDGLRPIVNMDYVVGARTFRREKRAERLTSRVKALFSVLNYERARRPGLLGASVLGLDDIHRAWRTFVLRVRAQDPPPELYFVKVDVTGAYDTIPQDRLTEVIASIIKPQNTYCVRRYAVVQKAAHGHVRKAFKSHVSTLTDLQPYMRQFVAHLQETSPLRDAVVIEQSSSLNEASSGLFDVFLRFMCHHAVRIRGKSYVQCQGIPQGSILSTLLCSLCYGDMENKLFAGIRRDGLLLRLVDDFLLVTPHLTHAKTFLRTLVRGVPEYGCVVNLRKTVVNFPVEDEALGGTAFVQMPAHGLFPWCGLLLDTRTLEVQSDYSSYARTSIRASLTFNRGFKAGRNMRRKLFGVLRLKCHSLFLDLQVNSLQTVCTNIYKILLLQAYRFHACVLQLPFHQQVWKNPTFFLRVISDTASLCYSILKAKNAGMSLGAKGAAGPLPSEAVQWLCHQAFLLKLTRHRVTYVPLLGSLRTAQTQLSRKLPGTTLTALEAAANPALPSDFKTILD
Chain of telomerase (O60832 whole entry partner): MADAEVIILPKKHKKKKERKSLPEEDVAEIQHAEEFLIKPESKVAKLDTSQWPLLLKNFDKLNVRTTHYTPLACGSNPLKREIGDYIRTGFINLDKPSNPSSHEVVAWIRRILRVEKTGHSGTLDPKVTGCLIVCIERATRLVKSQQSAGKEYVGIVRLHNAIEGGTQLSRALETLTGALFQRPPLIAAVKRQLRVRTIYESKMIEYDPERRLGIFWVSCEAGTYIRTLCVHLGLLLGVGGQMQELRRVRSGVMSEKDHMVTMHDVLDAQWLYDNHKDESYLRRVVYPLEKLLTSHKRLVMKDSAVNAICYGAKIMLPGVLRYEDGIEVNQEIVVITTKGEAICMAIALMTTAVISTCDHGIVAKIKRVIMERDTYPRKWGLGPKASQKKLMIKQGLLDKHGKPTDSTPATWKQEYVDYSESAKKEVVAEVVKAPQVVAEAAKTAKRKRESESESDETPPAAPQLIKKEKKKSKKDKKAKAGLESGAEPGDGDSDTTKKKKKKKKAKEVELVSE
Chain of telomerase (Q9NPE3 whole entry partner): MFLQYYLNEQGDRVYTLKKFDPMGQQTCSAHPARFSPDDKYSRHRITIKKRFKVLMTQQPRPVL
Chain of telomerase (Q9NX24 whole entry partner): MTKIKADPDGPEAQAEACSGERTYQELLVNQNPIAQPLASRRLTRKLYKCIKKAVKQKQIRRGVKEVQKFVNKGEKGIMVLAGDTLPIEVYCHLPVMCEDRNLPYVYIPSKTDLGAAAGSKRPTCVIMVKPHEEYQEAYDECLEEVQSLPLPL
Chain of telomerase (Q9NY12 whole entry partner): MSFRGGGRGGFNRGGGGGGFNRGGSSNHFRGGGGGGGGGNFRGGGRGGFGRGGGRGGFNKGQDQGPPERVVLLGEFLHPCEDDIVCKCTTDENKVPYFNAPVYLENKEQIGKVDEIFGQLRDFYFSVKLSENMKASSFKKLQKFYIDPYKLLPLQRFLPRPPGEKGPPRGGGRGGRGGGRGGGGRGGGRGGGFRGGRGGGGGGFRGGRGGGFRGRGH
Chain of telomerase (Q9BUR4 whole entry partner): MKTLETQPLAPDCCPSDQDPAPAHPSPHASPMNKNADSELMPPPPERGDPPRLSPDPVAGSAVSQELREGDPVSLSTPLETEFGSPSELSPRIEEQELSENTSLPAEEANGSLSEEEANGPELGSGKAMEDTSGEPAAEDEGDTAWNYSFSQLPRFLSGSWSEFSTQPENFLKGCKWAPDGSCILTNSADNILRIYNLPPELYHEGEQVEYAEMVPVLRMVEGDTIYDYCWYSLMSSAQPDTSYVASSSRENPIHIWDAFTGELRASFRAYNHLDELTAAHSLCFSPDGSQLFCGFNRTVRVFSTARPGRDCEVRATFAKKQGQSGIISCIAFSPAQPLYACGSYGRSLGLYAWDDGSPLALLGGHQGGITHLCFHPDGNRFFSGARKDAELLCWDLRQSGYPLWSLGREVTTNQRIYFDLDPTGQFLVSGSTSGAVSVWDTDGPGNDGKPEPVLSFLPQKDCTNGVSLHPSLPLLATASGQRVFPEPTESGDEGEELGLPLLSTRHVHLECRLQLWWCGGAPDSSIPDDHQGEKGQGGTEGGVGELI

pIC50 (telomerase)	SMILES	IC50 estimates against reverse transcriptase [1]
–	O=C(O)c1cccc2cc3ccccc3cc12 [1-Anthracene carboxylic acid]	No inhibition observed
–	O=C(O)c1ccc2cc3ccccc3cc2c1 [2-Anthracene carboxylic acid]	No inhibition observed
–	O=C(O)c1c2ccccc2nc2ccccc12 [9-Acridine carboxylic acid]	No inhibition observed
–	COc1ccc2nc3cc(Cl)ccc3c(N)c2c1 [9-Amino-6-Chloro-2-Methoxy acridine]	No inhibition observed
6.99	NCCCC[C@H](NC(=O)CCNC(=O)C(N)CN)C(N)=O (some centres unmarked) [compound 1]	–
